This note sets out measurements from ChEMBL document CHEMBL2203130, “Sulfanylphthalonitrile analogues as selective and potent inhibitors of monoamine oxidase B” (Bioorg Med Chem Lett, 2012).

Each structure is given as a SMILES string.

The target of data set [1] is T1, Amine oxidase [flavin-containing] B (Homo sapiens, UniProt P27338).
T1 sequence (P27338 whole entry): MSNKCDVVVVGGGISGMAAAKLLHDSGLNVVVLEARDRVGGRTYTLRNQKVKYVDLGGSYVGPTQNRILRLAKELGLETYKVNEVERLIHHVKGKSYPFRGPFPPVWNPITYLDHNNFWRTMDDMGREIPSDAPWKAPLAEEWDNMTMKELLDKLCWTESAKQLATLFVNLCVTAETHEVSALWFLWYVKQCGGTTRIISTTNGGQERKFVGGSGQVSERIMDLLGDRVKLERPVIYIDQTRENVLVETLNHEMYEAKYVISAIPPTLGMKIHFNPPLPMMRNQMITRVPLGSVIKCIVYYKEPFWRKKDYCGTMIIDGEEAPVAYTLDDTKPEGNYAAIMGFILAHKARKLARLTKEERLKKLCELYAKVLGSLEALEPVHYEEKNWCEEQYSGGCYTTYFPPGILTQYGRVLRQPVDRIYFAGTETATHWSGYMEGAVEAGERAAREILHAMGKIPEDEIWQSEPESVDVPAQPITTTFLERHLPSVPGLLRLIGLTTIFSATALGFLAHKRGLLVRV
The data set can be described thus: Inhibition of human recombinant MAOB expressed in insect cell microsomes using kynuramine as substrate after 20 mins by fluorescence spectrophotometric analysis. The arrangement: species or system Microsome.

Data set [2] deals with T2, Amine oxidase [flavin-containing] A (Homo sapiens, UniProt P21397).
T2 sequence (P21397 whole entry): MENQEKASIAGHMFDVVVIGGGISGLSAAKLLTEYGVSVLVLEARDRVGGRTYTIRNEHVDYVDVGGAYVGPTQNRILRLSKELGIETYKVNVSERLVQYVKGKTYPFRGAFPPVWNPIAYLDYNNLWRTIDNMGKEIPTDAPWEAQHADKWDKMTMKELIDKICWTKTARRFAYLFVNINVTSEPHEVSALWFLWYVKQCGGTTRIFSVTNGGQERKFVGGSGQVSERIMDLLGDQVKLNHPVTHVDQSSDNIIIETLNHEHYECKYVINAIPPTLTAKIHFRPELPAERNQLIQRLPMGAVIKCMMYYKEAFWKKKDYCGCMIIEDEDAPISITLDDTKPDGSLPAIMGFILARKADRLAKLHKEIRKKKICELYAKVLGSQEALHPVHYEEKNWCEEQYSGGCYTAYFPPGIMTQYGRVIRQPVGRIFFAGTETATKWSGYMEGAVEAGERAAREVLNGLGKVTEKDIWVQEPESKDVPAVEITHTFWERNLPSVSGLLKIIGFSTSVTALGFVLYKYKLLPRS
Put plainly: Inhibition of human recombinant MAOA expressed in insect cell microsomes using kynuramine as substrate after 20 mins by fluorescence spectrophotometric analysis. The arrangement: species or system Microsome. The essentials: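 Recombinant human MAO-A at 0.0075 mg protein/mL, started with enzyme, in 100 mM potassium phosphate pH 7.4 made isotonic with KCl, 4% DMSO. Inhibitor 0.003–100 µM, kynuramine 45 µM final. 20 min at 37 °C, stopped with NaOH. 4-Hydroxyquinoline read by fluorescence against a calibration curve. IC50 from one-site competition fit, triplicate, mean ± SD.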

For data set [3], the species on record is Homo sapiens. Put plainly: Selectivity index, ratio of Ki for human recombinant MAOA to Ki for human recombinant MAOB. In outline:
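Ki values derived from IC50s by the Cheng–Prusoff equation. MAO-A used [S] 45 µM and Km 16.1 µM; MAO-B used [S] 30 µM and Km 22.7 µM. Index is Ki(MAO-A)/Ki(MAO-B).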

Data set [4] is filed under the species Homo sapiens. Put plainly: Selectivity index, ratio of IC50 for human recombinant MAOA to IC50 for human recombinant MAOB. In outline:
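Ratio of IC50 for MAO-A to IC50 for MAO-B. Both IC50s from the kynuramine fluorescence assay: MAO-A with 45 µM kynuramine, MAO-B with 30 µM. Each run in triplicate.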

The target in data set [5] is T2, Amine oxidase [flavin-containing] A. Put plainly: Ratio of compound IC50 to clorgyline IC50 for human recombinant MAOA.
The target in data set [6] is T1, Amine oxidase [flavin-containing] B. The data set can be described thus: Reversible inhibition of human recombinant MAOB expressed in insect cell microsomes using kynuramine as substrate assessed as residual activity at 100 times IC50 preincubated for 30 mins followed by 100 fold dilution measured after 20 mins by fluorescence spectrophotometric analysis relative to control. Also on record: species or system Microsome. In outline: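 Recombinant human MAO-B (0.75 mg/ml) preincubated 30 min at 37 °C with inhibitor at 0, 10 or 100 × IC50 in pH 7.4 isotonic potassium phosphate with 4% DMSO. Diluted 100-fold with kynuramine to 30 µM substrate and 0.0075 mg/mL enzyme. Then 20 min at 37 °C. Residual 4-hydroxyquinoline formation measured by fluorescence, relative to no-inhibitor control. (R)-deprenyl at 10 × IC50 run as comparator.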

Turning to `N#Cc1ccc(SCc2ccc(F)cc2)cc1`, the half-inhibitory concentration (IC50) in data set [1] stood at 0.449 µM; in data set [2] it was 54.7 µM. Moreover, the Ratio Ki in the data set listed under Homo sapiens [3] came to 75. For the same molecule, the Ratio IC50 in the data set filed under Homo sapiens [4] was determined as 122.
Consider `N#Cc1ccc(OCc2ccc(Br)cc2)cc1C#N`, for which the Ratio IC50 in the data set filed under Homo sapiens [4] is 134.
Turning to `N#Cc1ccc(SCc2ccccc2)cc1`, the half-inhibitory concentration (IC50) in data set [1] amounted to 1.58 µM; in data set [2], 42.4 µM. Further, the Ratio Ki in the data set listed under Homo sapiens [3] stood at 16. Besides, in the data set filed under Homo sapiens [4], the Ratio IC50 came out at 27.
In the same order, the values of `N#Cc1ccc(SC2CCCCC2)cc1C#N` are 0.223 µM, 5.96 µM, 16.3 and 27.
For the molecule `COc1ccc(CSc2ccc(C#N)cc2)cc1`, the IC50 in data set [1] was 0.861 µM; in data set [2] it was 5.59 µM. Besides, the Ratio Ki in the data set listed under Homo sapiens [3] stood at 4. Further, the Ratio IC50 in the data set filed under Homo sapiens [4] was found to be 6.5.
As to `N#Cc1ccc(SCc2ccc(F)cc2)cc1C#N`, the IC50 worked out at 0.034 µM in data set [1] and 2.1 µM in data set [2]. The Ratio Ki in the data set listed under Homo sapiens [3] was found to be 38. For the same molecule, the Ratio IC50 in the data set filed under Homo sapiens [4] was 62.
In the same order, the values of `COc1ccc(CSc2ccc(C#N)c(C#N)c2)cc1` are 0.067 µM, 129 µM, 1180 and 1920.
For the molecule `N#Cc1ccc(SCc2ccc(Br)cc2)cc1`, the IC50 in data set [1] was 0.484 µM; in data set [2], 129 µM. The Ratio Ki in the data set filed under Homo sapiens [3] was found to be 163. For the same molecule, the Ratio IC50 in the data set filed under Homo sapiens [4] is 267.
As for `N#Cc1ccc(Sc2ccc(Br)cc2)cc1C#N`, the IC50 was found to be 0.079 µM in data set [1] and 19 µM in data set [2]. For the same molecule, the Ratio Ki in the data set listed under Homo sapiens [3] amounted to 147. In addition, the Ratio IC50 in the data set filed under Homo sapiens [4] amounted to 240.
In the case of `N#Cc1ccc(Sc2ccccc2)cc1C#N`, the IC50 in data set [1] came out at 2.13 µM; in data set [2] it was 3.58 µM. For the same molecule, in the data set filed under Homo sapiens [3], the Ratio Ki worked out at 1. Further, the Ratio IC50 in the data set listed under Homo sapiens [4] came to 1.7.
In the same order, the values of `CC(C)CCSc1ccc(C#N)c(C#N)c1` are 0.242 µM, 1.45 µM, 3.7 and 6.
The matching figures for `N#Cc1ccc(SCc2ccccc2)cc1C#N`: 0.167 µM, 9.02 µM, 33 and 54.
Take `N#Cc1ccc(OCc2ccccc2)cc1`: in the data set listed under Homo sapiens [4], the Ratio IC50 stood at 41.
Turning to `N#Cc1ccc(Sc2ccc(Cl)cc2)cc1C#N`, the half-maximal inhibitory concentration (IC50) in data set [1] stood at 0.114 µM; in data set [2], 11.1 µM. The Ratio Ki in the data set filed under Homo sapiens [3] was determined as 59.6. Also, in the data set filed under Homo sapiens [4], the Ratio IC50 came to 97.
`N#Cc1ccc(SCCc2ccccc2)cc1C#N`: the IC50 in data set [1] is 0.124 µM; in data set [2], 7.19 µM. In addition, the Ratio Ki in the data set listed under Homo sapiens [3] is 35.5. In addition, in the data set listed under Homo sapiens [4], the Ratio IC50 amounted to 58.
Take `N#Cc1ccc(OCc2ccccc2)cc1C#N`: the Ratio IC50 in the data set listed under Homo sapiens [4] came to 227.
As to `N#Cc1ccc(SCc2ccc(Cl)cc2)cc1`, the figures for the half-maximal inhibitory concentration (IC50) in data set [1] and in data set [2] were 0.531 µM and 20.3 µM, respectively. Further, the Ratio Ki in the data set filed under Homo sapiens [3] amounted to 23. The Ratio IC50 in the data set filed under Homo sapiens [4] was 38.
Turning to `N#Cc1ccc(SC2CCCC2)cc1C#N`, the values for the IC50 in data set [1] and in data set [2] were 0.887 µM and 2.78 µM, respectively. In addition, the Ratio Ki in the data set listed under Homo sapiens [3] was 1.9. Moreover, the Ratio IC50 in the data set listed under Homo sapiens [4] amounted to 3.1.
The matching figures for `N#Cc1ccc(Sc2ccc(Cl)cc2)cc1`: 4.28 µM, 18.2 µM, 2.6 and 4.3.
With `N#Cc1ccc(SCc2ccc(Cl)cc2)cc1C#N`, the “Ratio IC50” value in data set [5] was 240; in the data set listed under Homo sapiens [4], 45. Further, the values for the IC50 in data set [1] and in data set [2] were 0.014 µM and 0.623 µM, respectively. The Ratio Ki in the data set filed under Homo sapiens [3] was found to be 27.
Regarding `N#Cc1ccc(SCc2ccc(Br)cc2)cc1C#N`, the half-inhibitory concentration (IC50) in data set [1] amounted to 0.025 µM; in data set [2], 218 µM. In the data set filed under Homo sapiens [3], the Ratio Ki was found to be 5330. Further, the Ratio IC50 in the data set filed under Homo sapiens [4] was 8720. The Activity in data set [6] came to 48%.
Regarding `N#Cc1ccc(SC2CCCCC2)cc1`, the IC50 was found to be 4.77 µM in data set [1] and 9.87 µM in data set [2]. The Ratio Ki in the data set filed under Homo sapiens [3] was found to be 1.3. In addition, the Ratio IC50 in the data set listed under Homo sapiens [4] is 2.1.
In the same order, the values of `N#Cc1ccc(Sc2ccccc2)cc1` are 11.2 µM, 36.9 µM, 2 and 3.3.
As for `N#Cc1ccc(Sc2ccc(Br)cc2)cc1`, the IC50 in data set [1] amounted to 0.637 µM; in data set [2], 8.52 µM. For the same molecule, in the data set filed under Homo sapiens [3], the Ratio Ki turned out to be 8.2. For the same molecule, the Ratio IC50 in the data set listed under Homo sapiens [4] was 13.
The matching figures for `N#Cc1ccc(SCCc2ccccc2)cc1`: 1.81 µM, 54.3 µM, 18 and 30.
